The source of these data is ChEMBL document CHEMBL3774303, “Discovery of novel pyrrolo[2,3-b]pyridine derivatives bearing 1,2,3-triazole moiety as c-Met kinase inhibitors” (Bioorg Med Chem Lett, 2016).

Structures are written as SMILES.

Assay [1] deals with HT-29. The experiment in a line: Cytotoxicity against human HT-29 cells assessed as reduction in cell growth after 72 hrs by MTT assay. Particulars: HT-29, 72 h. Background: Tetrazolium assays rely on reduction of a dye to a coloured formazan, in cell work by metabolically active cells.
The test system of assay [2] is A549. The experiment in a line: Cytotoxicity against human A549 cells assessed as reduction in cell growth after 72 hrs by MTT assay. Particulars: A549, 72 h.
Assay [3] concerns MCF7. The experiment in a line: Cytotoxicity against human MCF7 cells assessed as reduction in cell growth after 72 hrs by MTT assay. In kind it is functional, cell-based. To be noted: MCF7, 72 h. An outline of the steps: (§1)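 Cells grown in MEM with 10% FBS were seeded at about 4 × 10³ cells/well and held 24 h at 37 °C in 5% CO₂. Compounds were then added and cells cultured 72 h. IC50 is the average of triplicate determinations.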

Assay [4] in a line: Cytotoxicity against human PC3 cells assessed as reduction in cell growth after 72 hrs by MTT assay. In kind it is functional, cell-based. Particulars: PC-3, 72 h. Put shortly:
as §1

Assay [5] deals with Hepatocyte growth factor receptor (Homo sapiens, UniProt P08581). As to the kind of experiment: Inhibition of cMet (unknown origin) using poly (Glu, Tyr) 4:1 as substrate after 30 mins by HTRF assay. A general note: Time-resolved FRET reads energy transfer from a long-lived donor to a nearby acceptor.
Hepatocyte growth factor receptor, sequence (P08581 whole entry): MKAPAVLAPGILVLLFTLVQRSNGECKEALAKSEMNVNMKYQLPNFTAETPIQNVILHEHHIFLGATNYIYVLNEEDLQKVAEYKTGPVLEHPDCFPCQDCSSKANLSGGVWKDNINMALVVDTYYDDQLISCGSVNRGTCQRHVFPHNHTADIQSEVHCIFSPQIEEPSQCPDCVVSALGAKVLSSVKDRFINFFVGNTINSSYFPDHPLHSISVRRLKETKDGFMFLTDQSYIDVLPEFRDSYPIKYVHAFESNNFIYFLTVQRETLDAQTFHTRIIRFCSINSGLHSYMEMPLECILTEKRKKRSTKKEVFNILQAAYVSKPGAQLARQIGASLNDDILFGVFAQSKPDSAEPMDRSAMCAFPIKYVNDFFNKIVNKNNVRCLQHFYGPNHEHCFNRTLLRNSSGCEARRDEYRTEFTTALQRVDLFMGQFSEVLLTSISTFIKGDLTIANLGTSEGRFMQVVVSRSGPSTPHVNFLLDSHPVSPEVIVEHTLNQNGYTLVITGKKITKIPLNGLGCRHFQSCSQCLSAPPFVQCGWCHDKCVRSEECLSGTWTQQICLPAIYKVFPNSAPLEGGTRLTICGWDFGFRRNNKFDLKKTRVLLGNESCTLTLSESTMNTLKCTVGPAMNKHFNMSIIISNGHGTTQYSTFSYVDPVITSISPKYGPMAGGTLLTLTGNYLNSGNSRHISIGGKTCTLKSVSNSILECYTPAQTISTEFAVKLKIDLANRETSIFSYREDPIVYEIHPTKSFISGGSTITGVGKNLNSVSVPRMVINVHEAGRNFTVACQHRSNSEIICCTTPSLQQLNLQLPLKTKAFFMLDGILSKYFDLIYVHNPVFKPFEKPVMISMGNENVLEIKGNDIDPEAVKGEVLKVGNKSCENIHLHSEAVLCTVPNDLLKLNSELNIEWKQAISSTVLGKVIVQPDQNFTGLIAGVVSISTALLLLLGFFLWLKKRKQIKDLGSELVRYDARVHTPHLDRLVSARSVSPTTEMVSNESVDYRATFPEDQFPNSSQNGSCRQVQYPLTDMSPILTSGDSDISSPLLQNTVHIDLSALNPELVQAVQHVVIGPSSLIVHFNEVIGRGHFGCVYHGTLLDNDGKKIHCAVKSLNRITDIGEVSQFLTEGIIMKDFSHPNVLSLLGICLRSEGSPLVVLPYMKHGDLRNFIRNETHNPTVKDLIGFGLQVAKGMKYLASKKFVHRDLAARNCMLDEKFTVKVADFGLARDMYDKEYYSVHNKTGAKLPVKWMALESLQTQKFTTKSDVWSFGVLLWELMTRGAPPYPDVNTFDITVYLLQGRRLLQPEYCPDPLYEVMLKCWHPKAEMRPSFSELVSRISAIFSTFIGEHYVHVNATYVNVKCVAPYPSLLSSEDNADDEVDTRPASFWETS
The target in assay [6] is T1, Receptor-type tyrosine-protein kinase FLT3 (Homo sapiens, UniProt P36888).
T1 sequence (P36888 whole entry): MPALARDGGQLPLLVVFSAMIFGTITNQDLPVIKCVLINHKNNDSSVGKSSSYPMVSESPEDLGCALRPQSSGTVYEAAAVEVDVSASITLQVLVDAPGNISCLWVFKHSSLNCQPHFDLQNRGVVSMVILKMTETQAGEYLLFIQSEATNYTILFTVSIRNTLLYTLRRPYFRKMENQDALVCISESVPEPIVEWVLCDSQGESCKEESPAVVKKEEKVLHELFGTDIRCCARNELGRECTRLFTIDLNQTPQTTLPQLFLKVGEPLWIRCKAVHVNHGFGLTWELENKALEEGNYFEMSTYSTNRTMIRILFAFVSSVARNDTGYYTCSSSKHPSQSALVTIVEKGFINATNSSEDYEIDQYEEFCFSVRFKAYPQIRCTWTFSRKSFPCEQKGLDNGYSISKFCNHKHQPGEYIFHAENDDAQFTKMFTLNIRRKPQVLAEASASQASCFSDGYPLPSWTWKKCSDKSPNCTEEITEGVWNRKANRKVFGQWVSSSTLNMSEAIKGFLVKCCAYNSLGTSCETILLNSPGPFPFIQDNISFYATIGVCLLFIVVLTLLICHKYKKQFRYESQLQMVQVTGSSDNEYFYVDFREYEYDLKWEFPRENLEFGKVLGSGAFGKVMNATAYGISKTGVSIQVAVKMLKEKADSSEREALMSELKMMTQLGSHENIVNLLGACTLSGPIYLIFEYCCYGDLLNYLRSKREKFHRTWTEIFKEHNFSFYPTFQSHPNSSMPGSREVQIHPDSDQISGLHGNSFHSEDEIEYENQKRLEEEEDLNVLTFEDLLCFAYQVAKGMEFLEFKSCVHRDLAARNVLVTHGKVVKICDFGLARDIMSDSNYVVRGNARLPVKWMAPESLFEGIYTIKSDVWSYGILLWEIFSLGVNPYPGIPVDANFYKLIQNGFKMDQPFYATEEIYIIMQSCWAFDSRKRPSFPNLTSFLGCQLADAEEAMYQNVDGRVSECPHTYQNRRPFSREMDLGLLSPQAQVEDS
The experiment in a line: Inhibition of FLT3 (unknown origin) using poly (Glu, Tyr) 4:1 as substrate after 30 mins by HTRF assay. An outline of the steps: (§2)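 HTRF tyrosine-kinase assay with purified enzyme on preloaded poly(Glu,Tyr) 4:1 substrate (20 μg/mL). ATP was added from a 10 mM solution in HEPES buffer (50 mM, pH 7.0, with Mg²⁺, Mn²⁺, DTT, 0.1% NaN₃), and compounds in 1% DMSO.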

Assay [7] has as its target Platelet-derived growth factor receptor beta (Homo sapiens, UniProt P09619). The experiment in a line: Inhibition of PDGFRbeta (unknown origin) using poly (Glu, Tyr) 4:1 as substrate after 30 mins by HTRF assay. An outline of the steps:
as §2

Assay [8] concerns the target Vascular endothelial growth factor receptor 2 (Homo sapiens, UniProt P35968). As to the kind of experiment: Inhibition of KDR (unknown origin) using poly (Glu, Tyr) 4:1 as substrate after 30 mins by HTRF assay. Put shortly: as §2
Assay [9] concerns the target Mast/stem cell growth factor receptor Kit (Homo sapiens, UniProt P10721). As to the kind of experiment: Inhibition of cKit (unknown origin) using poly (Glu, Tyr) 4:1 as substrate after 30 mins by HTRF assay. Put shortly:
as §2

Vascular endothelial growth factor receptor 2, sequence (P35968 whole entry): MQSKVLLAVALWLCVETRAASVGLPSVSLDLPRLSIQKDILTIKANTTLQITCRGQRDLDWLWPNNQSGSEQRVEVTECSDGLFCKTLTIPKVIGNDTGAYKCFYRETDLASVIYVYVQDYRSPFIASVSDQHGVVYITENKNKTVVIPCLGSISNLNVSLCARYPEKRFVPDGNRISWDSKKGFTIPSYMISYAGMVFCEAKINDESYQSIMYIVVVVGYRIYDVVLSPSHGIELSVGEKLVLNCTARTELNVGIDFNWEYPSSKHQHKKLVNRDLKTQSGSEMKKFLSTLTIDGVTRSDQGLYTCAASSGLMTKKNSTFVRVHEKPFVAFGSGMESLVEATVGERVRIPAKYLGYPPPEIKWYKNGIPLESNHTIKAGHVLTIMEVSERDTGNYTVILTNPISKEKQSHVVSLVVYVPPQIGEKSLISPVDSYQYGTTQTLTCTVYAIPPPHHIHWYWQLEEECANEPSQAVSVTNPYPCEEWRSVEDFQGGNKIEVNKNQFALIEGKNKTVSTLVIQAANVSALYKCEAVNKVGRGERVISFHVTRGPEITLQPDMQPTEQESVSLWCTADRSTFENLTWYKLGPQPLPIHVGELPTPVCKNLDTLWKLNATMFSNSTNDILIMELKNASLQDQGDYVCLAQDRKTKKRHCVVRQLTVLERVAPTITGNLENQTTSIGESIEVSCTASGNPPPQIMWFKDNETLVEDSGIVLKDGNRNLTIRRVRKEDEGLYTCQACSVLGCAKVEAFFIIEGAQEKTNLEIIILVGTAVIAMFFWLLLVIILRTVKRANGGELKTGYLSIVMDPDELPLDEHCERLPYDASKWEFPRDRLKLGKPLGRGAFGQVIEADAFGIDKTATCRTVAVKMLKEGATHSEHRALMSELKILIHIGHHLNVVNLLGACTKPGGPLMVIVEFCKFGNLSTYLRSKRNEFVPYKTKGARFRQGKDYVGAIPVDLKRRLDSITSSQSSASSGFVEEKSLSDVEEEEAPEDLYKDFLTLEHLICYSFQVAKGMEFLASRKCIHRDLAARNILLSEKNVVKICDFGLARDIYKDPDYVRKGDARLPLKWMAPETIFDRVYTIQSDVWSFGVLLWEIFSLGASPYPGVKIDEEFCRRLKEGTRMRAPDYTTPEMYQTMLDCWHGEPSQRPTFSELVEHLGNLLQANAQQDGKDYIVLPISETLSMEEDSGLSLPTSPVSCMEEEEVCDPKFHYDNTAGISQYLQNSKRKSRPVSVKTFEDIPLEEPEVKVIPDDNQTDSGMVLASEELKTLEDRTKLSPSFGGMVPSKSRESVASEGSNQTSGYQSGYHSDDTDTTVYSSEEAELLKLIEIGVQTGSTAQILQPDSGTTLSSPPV
Platelet-derived growth factor receptor beta, sequence (P09619 whole entry): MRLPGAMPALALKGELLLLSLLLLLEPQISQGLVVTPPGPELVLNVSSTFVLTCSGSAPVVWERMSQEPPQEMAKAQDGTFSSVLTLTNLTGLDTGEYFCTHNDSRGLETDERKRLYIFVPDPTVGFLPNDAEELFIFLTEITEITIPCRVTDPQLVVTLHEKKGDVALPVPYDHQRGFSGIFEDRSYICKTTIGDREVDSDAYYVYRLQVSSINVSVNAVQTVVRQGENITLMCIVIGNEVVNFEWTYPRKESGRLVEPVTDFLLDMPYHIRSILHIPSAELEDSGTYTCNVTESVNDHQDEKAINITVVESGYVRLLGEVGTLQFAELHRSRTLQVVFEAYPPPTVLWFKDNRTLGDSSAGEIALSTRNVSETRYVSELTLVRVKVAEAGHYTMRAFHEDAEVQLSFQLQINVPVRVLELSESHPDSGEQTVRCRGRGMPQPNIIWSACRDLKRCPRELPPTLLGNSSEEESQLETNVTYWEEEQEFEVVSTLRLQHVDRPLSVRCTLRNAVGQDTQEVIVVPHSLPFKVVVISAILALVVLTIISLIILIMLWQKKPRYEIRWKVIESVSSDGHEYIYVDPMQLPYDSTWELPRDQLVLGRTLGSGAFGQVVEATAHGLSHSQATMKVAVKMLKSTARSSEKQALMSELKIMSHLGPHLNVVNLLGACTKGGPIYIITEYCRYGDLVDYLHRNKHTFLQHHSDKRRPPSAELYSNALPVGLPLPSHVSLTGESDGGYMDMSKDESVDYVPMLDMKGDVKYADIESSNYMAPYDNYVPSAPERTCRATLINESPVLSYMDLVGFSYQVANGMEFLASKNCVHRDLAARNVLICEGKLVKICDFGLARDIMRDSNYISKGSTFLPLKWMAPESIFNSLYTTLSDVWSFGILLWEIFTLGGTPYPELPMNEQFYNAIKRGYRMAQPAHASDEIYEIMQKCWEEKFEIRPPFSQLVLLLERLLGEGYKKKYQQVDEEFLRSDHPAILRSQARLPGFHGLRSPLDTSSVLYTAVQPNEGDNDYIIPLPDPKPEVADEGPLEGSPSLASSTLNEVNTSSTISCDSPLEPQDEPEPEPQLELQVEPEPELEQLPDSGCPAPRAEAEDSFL
Mast/stem cell growth factor receptor Kit, sequence (P10721 whole entry): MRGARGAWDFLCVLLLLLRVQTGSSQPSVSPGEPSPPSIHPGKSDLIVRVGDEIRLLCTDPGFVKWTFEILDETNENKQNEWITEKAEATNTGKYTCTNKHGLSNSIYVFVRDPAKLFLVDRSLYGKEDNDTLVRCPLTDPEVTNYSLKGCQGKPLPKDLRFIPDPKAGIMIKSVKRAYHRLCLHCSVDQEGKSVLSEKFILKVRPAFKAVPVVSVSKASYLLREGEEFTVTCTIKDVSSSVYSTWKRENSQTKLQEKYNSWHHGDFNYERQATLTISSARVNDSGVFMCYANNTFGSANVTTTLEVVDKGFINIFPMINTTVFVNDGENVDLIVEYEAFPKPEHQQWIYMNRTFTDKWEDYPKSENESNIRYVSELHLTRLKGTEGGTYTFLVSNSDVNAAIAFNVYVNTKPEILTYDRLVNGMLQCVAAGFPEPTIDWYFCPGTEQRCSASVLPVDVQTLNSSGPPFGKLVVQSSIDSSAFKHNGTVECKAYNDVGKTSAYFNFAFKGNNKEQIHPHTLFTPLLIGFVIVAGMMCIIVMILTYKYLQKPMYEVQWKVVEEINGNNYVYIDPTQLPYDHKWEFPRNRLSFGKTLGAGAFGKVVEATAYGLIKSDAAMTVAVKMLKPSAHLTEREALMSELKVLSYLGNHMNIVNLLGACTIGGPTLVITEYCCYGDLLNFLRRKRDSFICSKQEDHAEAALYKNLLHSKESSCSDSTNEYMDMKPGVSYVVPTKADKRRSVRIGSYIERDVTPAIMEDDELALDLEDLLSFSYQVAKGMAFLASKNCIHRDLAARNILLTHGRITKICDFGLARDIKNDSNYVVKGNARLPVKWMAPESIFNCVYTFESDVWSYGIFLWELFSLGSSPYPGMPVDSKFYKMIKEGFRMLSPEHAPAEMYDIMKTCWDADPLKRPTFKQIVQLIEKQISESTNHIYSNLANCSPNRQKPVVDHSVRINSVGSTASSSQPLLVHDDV

What is called IC50 is the concentration needed to halve the response being measured. `O=C(Nc1ccc(Oc2ccnc3[nH]ccc23)c(F)c1)c1nnn(-c2ccc(F)c(F)c2)c1C(F)(F)F`: the IC50 in assay [1] worked out at 320 nM; in [2], 350 nM; in assay [3] it was 590 nM; in assay [4] it was 2480 nM.

Regarding `Cc1c(C(=O)Nc2ccc(Oc3ccnc4[nH]ccc34)cc2)nnn1-c1ccc(F)c(F)c1`, the half-maximal inhibitory concentration (IC50) was found to be 1070 nM in [1] and 2260 nM in [2].

On to `Cc1c(C(=O)Nc2ccc(Oc3ccnc4[nH]ccc34)cc2)nnn1-c1ccc(F)cc1`, for which the 50% inhibitory concentration (IC50) in assay [1] was 180 nM; in assay [2], 220 nM; in [3], 390 nM; in assay [4], 3450 nM.

For `Cc1c(C(=O)Nc2ccc(Oc3ccnc4[nH]ccc34)cc2)nnn1-c1ccccc1`, the IC50 in [1] turned out to be 350 nM; in [2], 420 nM; in assay [3], 320 nM; in assay [4] it was 7260 nM.

Regarding `COc1ccc(-n2nnc(C(=O)Nc3ccc(Oc4ccnc5[nH]ccc45)c(F)c3)c2C(F)(F)F)cc1`, the IC50 in assay [1] came to 290 nM; in assay [2] it was 360 nM; in assay [3], 510 nM; in assay [4], 1850 nM.

For `O=C(Nc1ccc(Oc2ccnc3[nH]ccc23)cc1)c1nnn(-c2ccc(Cl)c(C(F)(F)F)c2)c1C(F)(F)F`, the IC50 in assay [1] worked out at 1530 nM; in assay [2], 2340 nM.

As for `O=C(Nc1ccc(Oc2ccnc3[nH]ccc23)c(F)c1)c1nnn(-c2ccc(F)c(Cl)c2)c1C(F)(F)F`, the IC50 was determined as 630 nM in assay [1] and 820 nM in [2].

With `COc1ccc(-n2nnc(C(=O)Nc3ccc(Oc4ccnc5[nH]ccc45)cc3)c2C(F)(F)F)cc1`, the IC50 in assay [1] was determined as 290 nM; in assay [2], 460 nM; in [3], 580 nM; in assay [4], 4850 nM.

As to `Cc1c(C(=O)Nc2ccc(Oc3ccnc4[nH]ccc34)cc2)nnn1-c1ccc(Cl)c(C(F)(F)F)c1`, the concentration for half-maximal inhibition (IC50) in assay [1] was found to be 3290 nM; in assay [2] it was 2830 nM; in assay [3] it was 8410 nM; in [4] it was 10900 nM.

As for `Cc1c(C(=O)Nc2ccc(Oc3ccnc4[nH]ccc34)cc2)nnn1-c1ccccc1F`, the IC50 worked out at 360 nM in assay [1], 320 nM in assay [2], 280 nM in assay [3] and 3450 nM in assay [4].

Take `O=C(Nc1ccc(Oc2ccnc3[nH]ccc23)c(F)c1)c1nnn(-c2ccccc2F)c1C(F)(F)F`: the IC50 in assay [1] is 73 nM; in assay [2], 190 nM; in assay [3], 280 nM; in assay [4] it was 2130 nM.

Regarding `O=C(Nc1ccc(Oc2ccnc3[nH]ccc23)cc1)c1nnn(-c2ccccc2F)c1C(F)(F)F`, the IC50 in [1] amounted to 120 nM; in assay [2], 210 nM; in [3], 290 nM; in assay [4] it was 3690 nM.

`O=C(Nc1ccc(Oc2ccnc3[nH]ccc23)cc1)c1nnn(-c2ccccc2)c1C(F)(F)F`: the IC50 in assay [1] amounted to 190 nM; in assay [2] it was 290 nM; in [3], 260 nM; in [4], 3570 nM.

Regarding `O=C(Nc1ccc(Oc2ccnc3[nH]ccc23)cc1)c1nnn(-c2ccc(F)c(F)c2)c1C(F)(F)F`, the concentration for half-maximal inhibition (IC50) in assay [1] came to 520 nM; in assay [2], 790 nM; in assay [3], 690 nM; in assay [4] it was 7310 nM.

For `Cc1c(C(=O)Nc2ccc(Oc3ccnc4[nH]ccc34)c(F)c2)nnn1-c1ccc(F)c(F)c1`, the IC50 in [1] turned out to be 610 nM; in assay [2], 570 nM; in assay [3] it was 820 nM; in assay [4], 6540 nM.

For `Cc1c(C(=O)Nc2ccc(Oc3ccnc4[nH]ccc34)c(F)c2)nnn1-c1ccc(F)c(Cl)c1`, the concentration for half-maximal inhibition (IC50) in assay [1] is 1060 nM; in assay [2] it was 730 nM.

Consider `Cc1c(C(=O)Nc2ccc(Oc3ccnc4[nH]ccc34)c(F)c2)nnn1-c1ccccc1F`, for which the IC50 worked out at 180 nM in [1], 390 nM in assay [2], 420 nM in assay [3] and 3240 nM in assay [4].

Take `O=C(Nc1ccc(Oc2ccnc3[nH]ccc23)cc1)c1nnn(-c2ccc(F)c(Cl)c2)c1C(F)(F)F`: the 50% inhibitory concentration (IC50) stood at 1020 nM in assay [1] and 1120 nM in [2].

On to `Cc1c(C(=O)Nc2ccc(Oc3ccnc4[nH]ccc34)c(F)c2)nnn1-c1ccc(F)cc1`, for which the IC50 in [1] came to 120 nM; in assay [2], 150 nM; in [3] it was 170 nM; in [4] it was 4350 nM.

Turning to `O=C(Nc1ccc(Oc2ccnc3[nH]ccc23)cc1)c1nnn(-c2ccc(F)cc2)c1C(F)(F)F`, the IC50 in [1] is 93 nM; in assay [2], 180 nM; in [3], 210 nM; in assay [4], 2830 nM.

For the compound `COc1ccc(-n2nnc(C(=O)Nc3ccc(Oc4ccnc5[nH]ccc45)c(F)c3)c2C)cc1`, the values for the IC50 in assay [1] and in assay [2] were 590 nM and 710 nM, respectively.

With `Cc1c(C(=O)Nc2ccc(Oc3ccnc4[nH]ccc34)c(F)c2)nnn1-c1ccccc1`, the IC50 came to 290 nM in assay [1], 360 nM in assay [2], 350 nM in assay [3] and 2340 nM in [4].

Take `O=C(Nc1ccc(Oc2ccnc3[nH]ccc23)c(F)c1)c1nnn(-c2ccc(Cl)c(C(F)(F)F)c2)c1C(F)(F)F`: the IC50 in assay [1] was determined as 1050 nM; in assay [2], 1290 nM.

`Cc1c(C(=O)Nc2ccc(Oc3ccnc4[nH]ccc34)c(F)c2)nnn1-c1ccc(Cl)c(C(F)(F)F)c1`: the half-inhibitory concentration (IC50) came to 1120 nM in [1] and 2370 nM in [2].

On to `O=C(Nc1ccc(Oc2ccnc3[nH]ccc23)c(F)c1)c1nnn(-c2ccc(F)cc2)c1C(F)(F)F`, for which the IC50 in assay [5] amounted to 1.68 nM; in [1], 29 nM; in [2], 82 nM; in assay [3], 110 nM; in [4], 1520 nM; in assay [6], 2.06 nM. Further, the IC50 in assay [7] turned out to be 4.57 nM; in assay [8], 86.2 nM; in assay [9], 325 nM.

For the compound `O=C(Nc1ccc(Oc2ccnc3[nH]ccc23)c(F)c1)c1nnn(-c2ccccc2)c1C(F)(F)F`, the IC50 is 91 nM in [1], 220 nM in [2], 1150 nM in assay [3] and 2320 nM in assay [4].

Regarding `Cc1c(C(=O)Nc2ccc(Oc3ccnc4[nH]ccc34)cc2)nnn1-c1ccc(F)c(Cl)c1`, the IC50 in [1] turned out to be 2180 nM; in [2] it was 980 nM; in [3], 6310 nM; in [4] it was 12600 nM.

With `COc1ccc(-n2nnc(C(=O)Nc3ccc(Oc4ccnc5[nH]ccc45)cc3)c2C)cc1`, the half-maximal inhibitory concentration (IC50) worked out at 1160 nM in assay [1] and 2420 nM in [2].
